Rows were chosen to be rich in hits. Some 2.2% of all compounds tested hit in one or more screens of this group.
VIM-2 inh – blocks Pseudomonas aeruginosa VIM-2 metallo-beta-lactamase; purified VIM-2, nitrocefin hydrolysis, epi-absorbance fluorescence; inhibition, % at 5.6 µM; hit rate 0.89% among 290,000; AID 1527;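 active = inhibition above the mean of all tested compounds plus 3 SD, cutoff set per screening run, cut at about 7.5% in these data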;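 also: red hydrolysis product quenches plate fluorescence so inhibitors raise well fluorescence; 0% = enzyme with DMSO and 100% = DMSO without enzyme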
GLD-1 RNA inh – GLD-1-TGE RNA interaction inhibition (C. elegans); purified GLD-1 + fluorescein TGE RNA, fluorescence polarization; inhibition, % at 5.96 µM; hit rate 0.44% among 320,000; AID 2280;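 active = percent inhibition above a per-plate cutoff, the plate mean of test compounds plus 3 SD, cut at about 30% in these data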;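 also: 0% = DMSO wells with GLD-1 and probe and 100% = wells lacking GLD-1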
BCLXL inh – Bcl-xL (human) inhibition | Q07817 | GST-Bcl-xL / FITC-Bim BH3 peptide fluorescence polarization | inhibition, % at 10.9 µM | hit rate 0.7% among 320,000 | AID 2129;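 active = inhibition above the mean of all tested compounds plus 3 SD, cutoff set per campaign, cut at about 30% in these data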;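 also: 0% = DMSO wells and 100% = unlabeled Bim-BH3 peptide competitor; inhibitors lower millipolarization by displacing the labeled peptide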
Target sequence (Q07817 whole entry, looked up): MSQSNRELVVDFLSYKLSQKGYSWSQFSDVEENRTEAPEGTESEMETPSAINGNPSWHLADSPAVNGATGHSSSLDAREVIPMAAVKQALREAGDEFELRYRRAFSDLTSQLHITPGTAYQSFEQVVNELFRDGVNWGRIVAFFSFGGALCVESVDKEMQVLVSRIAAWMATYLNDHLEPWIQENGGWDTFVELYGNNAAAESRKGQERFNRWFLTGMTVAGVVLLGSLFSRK
IMP-1 inh – inhibitors of Pseudomonas aeruginosa IMP-1 metallo-beta-lactamase. purified IMP-1, nitrocefin hydrolysis, epi-absorbance fluorescence. inhibition, % at 5.6 µM. hit rate 0.45% among 290,000. AID 1556;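 active = inhibition above the mean plus 3 SD of all compounds in the same screening run, cut at about 4.5% in these data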;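 also: 0% = IMP-1 with DMSO and 100% = DMSO wells lacking enzyme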
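assay system = purified recombinant IMP-1 metallo-beta-lactamase enzyme | schedule = 15 min preincubation plus 25 min reaction at 25 °C | signal = Epi-absorbance fluorescence, 480 nm excitation, 530 nm emission | read-out basis = percent inhibition from optical density relative to buffer-blank wells | controls = IMP-1 with DMSO as 0%, enzyme-free DMSO as 100%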
MEX-5 binding – C. elegans MEX-5 TCR-2 RNA binding activity; activity score (negative = inhibition of binding), % at 10 µM; MEX-5/FITC-TCR2 RNA binding, fluorescence polarization; hits give low values; AID 1832; hit rate 0.38% among 300,000;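 active = inhibition past about -25% in most replicates, and total fluorescence under double the plate's negative control median, limit read from the data; inconclusive = replicates evenly split on the limit, or fluorescence at least double controls; inactive = too little inhibition in most replicates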;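 also: 0% = DMSO and -100% = 5 µM competing unlabeled TCR2 RNA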
EBV gp42 block – inhibitors of Epstein-Barr virus glycoprotein 42; Q1HVG2; Fluorescence polarization binding assay, mP read-out; inhibition, % (tested at 21.74 µM); hit rate 0.42% among 220,000; in the data active = inhibition above about 50%
Target sequence (Q1HVG2 whole entry, looked up): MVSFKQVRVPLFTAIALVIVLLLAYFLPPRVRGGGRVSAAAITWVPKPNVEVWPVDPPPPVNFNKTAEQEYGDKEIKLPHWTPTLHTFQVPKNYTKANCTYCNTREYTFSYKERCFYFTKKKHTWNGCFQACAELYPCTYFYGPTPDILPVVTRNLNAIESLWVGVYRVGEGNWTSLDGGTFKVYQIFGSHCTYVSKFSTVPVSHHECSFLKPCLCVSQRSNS
The depositor's hits bear a star; ? = inconclusive; nt = not tested or not shown; + = active, no number.

SMILES	VIM-2 inh	GLD-1 RNA inh	BCLXL inh	IMP-1 inh	MEX-5 binding	EBV gp42 block
O=c1[nH]c(=S)n(-c2ccccc2F)c(O)c1C=NCCN1CCNCC1	-1.9	0.4	6.8	-4.9	0.6	nt
COc1cc2c(C(=O)O)c(C)n(C)c2cc1Br	-0.7	10.8	2.1	-2.3	-0.8	-14.4
CCCc1nnc(NC(=O)CCC(=O)N2CCC3(CC2)OCCO3)s1	0.6	23.4	54.5*	-1.5	1.5	-6.3
CCn1c(O)c(C(=O)CC2NCCc3ccccc32)c(=O)n(CC)c1=S (stereo unspecified)	-0.1	-28.2	-50.9	9.6*	nt	-20.4
Cc1cc(OCC(=O)NCC(O)c2ccccc2)c2c3c(c(=O)oc2c1)CCCC3 (stereo unspecified)	2.4	-1.2	0.8	-3.9	0.4	nt
CCOc1cc2c(cc1OCC)-n1cccc1C(c1cccc(F)c1)NC2 (stereo unspecified)	0.0	2.9	3.1	-1.0	0.8	nt
CC(C)n1c(O)c(C2c3cc(Cl)ccc3Oc3[nH]c(=O)n(C(C)C)c(=O)c32)c(=O)[nH]c1=O (stereo unspecified)	-2.9	nt	nt	-1.7	-2.9	-14.3
O=c1[nH]c(=O)n(-c2cccc(F)c2)c(O)c1/C=C1\C=Nc2ccccc21	2.5	-19.4	159.6*	3.8	?	nt
Cc1nc2ccccc2c(=O)n1-c1ccc(-c2ccccc2)cc1	1.4	6.5	-1.4	-2.5	-1.4	nt
NC(=O)CS(=O)C(c1ccccc1)c1ccccc1 (stereo unspecified)	-2.5	nt	nt	-1.7	nt	-12.7
CCOC(=O)[C@@]1(C#N)C(c2ccc(Cl)c(Cl)c2)[C@H](C(N)=O)N2C=C(C(C)=O)C=C[C@H]21 (stereo partly specified)	-1.6	4.9	11.0	-3.3	-56.2*	101.6*
COc1cc2c(cc1OC)C(C(=O)NC(C)C)C1CCCCN1C2=O (stereo unspecified)	1.1	-1.2	2.1	1.2	-0.2	-11.9
O=C1NC(=S)N(Cc2ccco2)C(=O)/C1=C\c1cccs1	1.6	nt	nt	5.1*	nt	72.3*
N#CC(C#N)=Cc1ccc(N2CCOCC2)cc1	-2.1	0.1	-2.4	-1.3	-27.3*	-55.1
COC(=O)C(Cc1ccc(N(CCCl)CCCl)cc1)N=Cc1ccccc1O (stereo unspecified)	-1.5	9.2	3.5	-3.5	4.5	nt
Clc1ccc2[nH]c3c(c2c1)CCNC3	-2.0	-0.1	2.5	-4.1	1.5	nt
CCN1/C(=C\C=C\C2=[N+](CC)c3ccccc3C2(C)C)C(C)(C)c2ccccc21	5.4	+	+	5.5*	?	6.5
CCOc1ccc(-n2c(O)c(C=Nc3ccc(N(CC)CC)cc3)c(=O)[nH]c2=O)cc1	-0.6	0.2	-7.6	-0.3	-19.4	82.5*
CCOC(=O)[C@@]1(C#N)[C@@H]2C=CC(C(N)=O)=CN2[C@@H](C(N)=O)[C@@H]1c1cccc(Cl)c1	0.2	20.9	37.7*	-1.6	-10.0	6.0
COP(=O)(NC(=O)C(Cl)(Cl)Cl)OC	-0.4	6.3	0.3	0.6	-2.8	-22.9
CCCOP(=O)(OCCC)C(NC(=O)c1cc(OC)c(OC)c(OC)c1)c1ccccc1 (stereo unspecified)	-1.3	6.9	3.4	-4.1	1.2	-20.5
CCOC(=O)[C@]1(C#N)[C@@H]2C=CC(C(N)=O)=CN2[C@@H](C(N)=O)[C@@H]1c1ccc(F)cc1	1.8	24.0	22.5	-0.5	-6.0	11.8
COCCNC(=O)CN1C(=O)CN=C(c2ccccc2)c2ccccc21	-1.9	-0.5	0.1	-4.1	-0.6	-3.7
CCC(COC(=O)c1cc(OC)c(OC)c(OC)c1)(c1ccccc1)N(C)C (stereo unspecified)	-5.5	-3.7	0.8	41.0*	3.8	-1.1
O=[N+]([O-])c1cccc(O)c1	nt	3.4	3.8	nt	nt	nt
CCOc1cccc(OCC)c2c(C)[n+](CC3CCCO3)c(C)c1-2 (stereo unspecified)	-2.5	32.4*	52.6*	-3.6	-1.8	9.2
CCn1c(O)c(/C=N/N2CCOCC2)c(=O)n(CC)c1=S	-5.0	-23.8	-45.6	-2.9	-2.5	-13.7
Cc1cnc(-n2c(=S)[nH]c3ccccc3c2=O)s1	nt	-2.3	5.4	nt	nt	nt
O=[N+]([O-])c1cc(S(=O)(=O)c2ccc(O)c([N+](=O)[O-])c2)ccc1O	-2.8	-2.9	14.7	-1.8	-35.7*	-3.5

Source: PubChem
